Assay results taken from ChEMBL document CHEMBL1137306, “Evaluation of 3-carboxy-4(1H)-quinolones as inhibitors of human protein kinase CK2” (J Med Chem, 2006).

Assays:
[1] = biological target: T1, Casein kinase II (Homo sapiens, UniProt P19784+P67870+P68400); test: Inhibition of human CK2; format: protein-complex assay
[2] = biological target: T2, Casein kinase II (Homo sapiens) (UniProt P67870+P68400+P19784); test: Residual activity of human CK2 at 30 uM; format: protein-complex assay
[3] = biological target: T1, Casein kinase II; test: Binding affinity to human CK2 in presence of ATP; format: protein-complex assay
Summary of the method: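 Ki obtained from Lineweaver-Burk plots of CK2 activity measured at varied ATP and inhibitor concentrations (inhibitor 0 to 0.5 µM). Activity was read by the radiometric phosphocellulose peptide assay.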

[4] = biological target: T2, Casein kinase II (Homo sapiens); test: Residual activity of CK2 at 10 uM in presence of 100 uM ATP relative to control; format: protein-complex assay
[5] = biological target: Rho-associated protein kinase 1 (Homo sapiens) (UniProt Q13464); test: Residual activity of ROCK1 at 10 uM in presence of 100 uM ATP relative to control
[6] = biological target: Mitogen-activated protein kinase 10 (Homo sapiens) (UniProt P53779); test: Residual activity of JNK3 at 10 uM in presence of 100 uM ATP relative to control
[7] = biological target: Tyrosine-protein kinase Lck (Homo sapiens) (UniProt P06239); test: Residual activity of p56LCK at 10 uM in presence of 100 uM ATP relative to control
[8] = biological target: Dual specificity tyrosine-phosphorylation-regulated kinase 1A (Homo sapiens) (UniProt Q13627); test: Residual activity of DYRK1a at 10 uM in presence of 100 uM ATP relative to control
[9] = biological target: Ribosomal protein S6 kinase alpha-5 (Homo sapiens) (UniProt O75582); test: Residual activity of MSK1 at 10 uM in presence of 100 uM ATP relative to control
[10] = biological target: Glycogen synthase kinase-3 (Homo sapiens) (UniProt P49840+P49841); test: Residual activity of GSK3 at 10 uM in presence of 100 uM ATP relative to control; format: protein assay
[11] = biological target: Cyclin-dependent kinase 5 (Homo sapiens) (UniProt Q00535); test: Residual activity of CDK5 at 10 uM in presence of 100 uM ATP relative to control
Cyclin-dependent kinase 5 (Homo sapiens), sequence (Q00535 whole entry, looked up): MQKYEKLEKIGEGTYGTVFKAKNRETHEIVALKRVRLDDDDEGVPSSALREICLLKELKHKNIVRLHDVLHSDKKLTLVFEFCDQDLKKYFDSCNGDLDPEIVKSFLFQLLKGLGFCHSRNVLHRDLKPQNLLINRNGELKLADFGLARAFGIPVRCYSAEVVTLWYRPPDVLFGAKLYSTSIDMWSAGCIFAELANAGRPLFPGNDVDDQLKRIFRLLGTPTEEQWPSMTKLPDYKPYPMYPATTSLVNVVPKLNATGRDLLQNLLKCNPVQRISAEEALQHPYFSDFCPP

T1 sequence (P67870 whole entry): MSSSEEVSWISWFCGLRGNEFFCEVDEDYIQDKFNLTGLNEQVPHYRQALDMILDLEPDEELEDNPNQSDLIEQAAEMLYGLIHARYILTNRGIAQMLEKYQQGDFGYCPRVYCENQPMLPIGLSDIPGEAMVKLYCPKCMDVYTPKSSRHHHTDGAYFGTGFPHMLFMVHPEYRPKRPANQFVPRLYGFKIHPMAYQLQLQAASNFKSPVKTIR
T1 sequence (P68400 whole entry): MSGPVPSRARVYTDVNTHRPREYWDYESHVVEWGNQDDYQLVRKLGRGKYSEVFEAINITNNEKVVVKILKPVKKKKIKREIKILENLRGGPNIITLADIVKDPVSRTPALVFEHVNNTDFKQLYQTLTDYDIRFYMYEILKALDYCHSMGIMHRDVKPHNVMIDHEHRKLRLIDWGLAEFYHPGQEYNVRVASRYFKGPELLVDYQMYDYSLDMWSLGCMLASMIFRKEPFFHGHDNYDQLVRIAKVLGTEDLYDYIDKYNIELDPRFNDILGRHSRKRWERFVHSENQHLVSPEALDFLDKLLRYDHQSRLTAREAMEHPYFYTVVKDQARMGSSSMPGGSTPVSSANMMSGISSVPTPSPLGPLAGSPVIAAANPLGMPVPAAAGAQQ
T1 sequence (P19784 whole entry): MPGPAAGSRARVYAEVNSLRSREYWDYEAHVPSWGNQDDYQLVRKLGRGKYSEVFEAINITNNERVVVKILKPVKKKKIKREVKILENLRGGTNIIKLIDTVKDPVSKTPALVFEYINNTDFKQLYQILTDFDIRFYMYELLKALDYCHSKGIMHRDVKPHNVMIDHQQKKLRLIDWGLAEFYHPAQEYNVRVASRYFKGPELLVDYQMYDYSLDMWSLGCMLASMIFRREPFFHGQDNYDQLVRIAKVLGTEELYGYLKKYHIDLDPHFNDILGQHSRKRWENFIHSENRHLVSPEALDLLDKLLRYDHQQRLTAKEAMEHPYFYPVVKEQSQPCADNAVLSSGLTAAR
Glycogen synthase kinase-3 (Homo sapiens), sequence (P49840 whole entry, looked up): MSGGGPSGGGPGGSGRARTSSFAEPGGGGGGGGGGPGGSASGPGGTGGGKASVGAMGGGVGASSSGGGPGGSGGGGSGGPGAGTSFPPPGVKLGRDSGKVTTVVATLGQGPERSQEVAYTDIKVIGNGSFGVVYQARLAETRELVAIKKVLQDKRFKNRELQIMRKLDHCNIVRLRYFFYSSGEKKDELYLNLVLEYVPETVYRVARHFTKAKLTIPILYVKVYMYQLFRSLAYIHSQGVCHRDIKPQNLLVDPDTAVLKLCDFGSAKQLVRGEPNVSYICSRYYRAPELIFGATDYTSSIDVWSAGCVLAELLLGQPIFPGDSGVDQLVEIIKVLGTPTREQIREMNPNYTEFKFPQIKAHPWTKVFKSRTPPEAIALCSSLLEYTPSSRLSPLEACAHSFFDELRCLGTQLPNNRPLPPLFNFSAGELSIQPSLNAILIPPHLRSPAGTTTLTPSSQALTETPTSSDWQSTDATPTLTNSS
Glycogen synthase kinase-3 (Homo sapiens), sequence (P49841 whole entry, looked up): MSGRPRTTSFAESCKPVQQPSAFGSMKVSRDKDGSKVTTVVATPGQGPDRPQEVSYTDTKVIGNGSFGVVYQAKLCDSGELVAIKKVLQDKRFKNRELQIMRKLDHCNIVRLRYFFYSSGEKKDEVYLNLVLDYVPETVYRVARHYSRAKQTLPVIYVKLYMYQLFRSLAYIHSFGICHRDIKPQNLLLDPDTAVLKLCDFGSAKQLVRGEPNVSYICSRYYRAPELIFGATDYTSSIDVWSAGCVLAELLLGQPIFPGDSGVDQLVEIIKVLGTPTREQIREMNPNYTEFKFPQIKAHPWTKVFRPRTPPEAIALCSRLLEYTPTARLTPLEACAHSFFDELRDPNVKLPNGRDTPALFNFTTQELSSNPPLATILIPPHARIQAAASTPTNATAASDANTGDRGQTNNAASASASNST
Rho-associated protein kinase 1 (Homo sapiens), sequence (Q13464 2-1354 limits assumed): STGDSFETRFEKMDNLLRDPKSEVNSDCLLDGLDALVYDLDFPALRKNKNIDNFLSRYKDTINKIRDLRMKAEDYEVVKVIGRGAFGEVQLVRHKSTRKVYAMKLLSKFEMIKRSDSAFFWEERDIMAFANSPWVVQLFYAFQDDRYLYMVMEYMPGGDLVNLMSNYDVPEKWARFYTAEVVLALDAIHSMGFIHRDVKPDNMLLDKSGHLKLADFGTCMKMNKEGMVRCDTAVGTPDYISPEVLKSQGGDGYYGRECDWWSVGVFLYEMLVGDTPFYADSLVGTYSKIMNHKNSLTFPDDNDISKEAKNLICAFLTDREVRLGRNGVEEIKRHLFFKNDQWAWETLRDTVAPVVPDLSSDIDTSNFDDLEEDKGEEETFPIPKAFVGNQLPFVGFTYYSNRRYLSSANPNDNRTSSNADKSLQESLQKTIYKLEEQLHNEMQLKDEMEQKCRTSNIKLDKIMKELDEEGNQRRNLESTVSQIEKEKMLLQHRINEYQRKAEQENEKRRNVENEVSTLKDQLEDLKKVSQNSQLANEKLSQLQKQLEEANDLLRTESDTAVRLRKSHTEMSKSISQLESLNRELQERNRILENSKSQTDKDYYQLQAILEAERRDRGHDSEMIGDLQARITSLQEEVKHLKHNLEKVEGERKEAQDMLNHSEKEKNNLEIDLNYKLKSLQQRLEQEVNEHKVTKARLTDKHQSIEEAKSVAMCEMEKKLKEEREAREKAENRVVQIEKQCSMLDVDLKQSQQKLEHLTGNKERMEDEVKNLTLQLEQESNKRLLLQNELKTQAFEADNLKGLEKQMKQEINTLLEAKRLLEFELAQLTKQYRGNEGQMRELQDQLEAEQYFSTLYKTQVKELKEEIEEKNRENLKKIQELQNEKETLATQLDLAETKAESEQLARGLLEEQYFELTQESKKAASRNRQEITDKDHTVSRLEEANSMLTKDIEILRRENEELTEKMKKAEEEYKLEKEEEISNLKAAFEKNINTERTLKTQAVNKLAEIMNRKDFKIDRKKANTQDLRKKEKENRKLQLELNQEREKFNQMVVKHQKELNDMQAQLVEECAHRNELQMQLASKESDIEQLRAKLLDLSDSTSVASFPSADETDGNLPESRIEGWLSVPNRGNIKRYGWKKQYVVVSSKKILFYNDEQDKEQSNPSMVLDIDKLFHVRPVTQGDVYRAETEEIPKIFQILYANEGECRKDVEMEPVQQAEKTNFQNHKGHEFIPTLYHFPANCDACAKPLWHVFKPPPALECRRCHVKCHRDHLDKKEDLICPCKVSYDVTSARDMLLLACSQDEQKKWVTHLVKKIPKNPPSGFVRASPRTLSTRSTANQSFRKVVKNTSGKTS
Ribosomal protein S6 kinase alpha-5 (Homo sapiens), sequence (O75582 whole entry, looked up): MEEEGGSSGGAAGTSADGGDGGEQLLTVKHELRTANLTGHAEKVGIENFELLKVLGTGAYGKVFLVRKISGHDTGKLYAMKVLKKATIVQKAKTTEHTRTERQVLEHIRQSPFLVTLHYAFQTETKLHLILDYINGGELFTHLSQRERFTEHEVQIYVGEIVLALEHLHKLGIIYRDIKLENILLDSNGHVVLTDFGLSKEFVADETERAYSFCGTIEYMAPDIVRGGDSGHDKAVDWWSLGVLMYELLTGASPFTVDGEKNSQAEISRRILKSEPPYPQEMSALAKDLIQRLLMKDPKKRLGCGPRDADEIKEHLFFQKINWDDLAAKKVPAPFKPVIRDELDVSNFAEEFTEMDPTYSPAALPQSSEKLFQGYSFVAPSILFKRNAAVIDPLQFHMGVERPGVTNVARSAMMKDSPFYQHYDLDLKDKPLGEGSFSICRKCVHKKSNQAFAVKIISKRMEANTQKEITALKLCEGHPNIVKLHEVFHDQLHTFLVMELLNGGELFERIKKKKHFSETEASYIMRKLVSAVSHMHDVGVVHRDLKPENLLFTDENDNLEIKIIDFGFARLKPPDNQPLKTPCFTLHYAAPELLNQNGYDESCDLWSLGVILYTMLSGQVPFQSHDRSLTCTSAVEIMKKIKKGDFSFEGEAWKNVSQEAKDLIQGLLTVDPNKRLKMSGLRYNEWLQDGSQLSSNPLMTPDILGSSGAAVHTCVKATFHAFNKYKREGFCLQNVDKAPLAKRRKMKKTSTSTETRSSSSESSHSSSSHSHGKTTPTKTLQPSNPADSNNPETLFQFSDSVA
Tyrosine-protein kinase Lck (Homo sapiens), sequence (P06239 2-509 limits assumed): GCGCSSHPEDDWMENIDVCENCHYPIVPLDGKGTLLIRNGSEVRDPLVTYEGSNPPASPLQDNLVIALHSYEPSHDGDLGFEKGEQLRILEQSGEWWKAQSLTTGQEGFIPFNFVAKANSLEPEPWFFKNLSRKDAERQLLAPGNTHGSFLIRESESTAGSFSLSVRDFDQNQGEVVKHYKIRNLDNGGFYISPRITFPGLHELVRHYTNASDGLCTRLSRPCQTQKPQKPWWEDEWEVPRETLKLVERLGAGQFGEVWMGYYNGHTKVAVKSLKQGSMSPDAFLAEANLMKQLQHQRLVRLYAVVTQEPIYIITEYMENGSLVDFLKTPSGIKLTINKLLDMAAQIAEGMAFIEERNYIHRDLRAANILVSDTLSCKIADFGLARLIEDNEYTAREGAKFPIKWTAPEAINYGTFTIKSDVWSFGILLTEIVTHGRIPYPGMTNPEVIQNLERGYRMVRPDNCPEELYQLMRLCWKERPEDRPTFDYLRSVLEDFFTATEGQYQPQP

| SMILES | Activity [2] | also measured |
| --- | --- | --- |
| O=C(O)c1c[nH]c2c(Cl)c(Cl)ccc2c1=O | – | IC50 [1]: 800 nM |
| CCOc1cccc2c(O)c(C(=O)O)cnc12 | 103% | – |
| O=C(O)c1cnc2cc3c(cc2c1O)OCCO3 | 81% | – |
| O=C(O)c1cnc2c(Cl)cc(Cl)cc2c1O | 64% | – |
| O=C(O)c1cnc2c(Cl)c(Cl)ccc2c1O | 12.5% | – |
| O=C(O)c1cnc2c(Cl)cc(Cl)c(Cl)c2c1O | 2.6% | IC50 [1]: 300 nM; Ki [3]: 60 nM; Activity [4]: 11%; Activity [5]: 85%; Activity [6]: 74%; Activity [7]: 87%; Activity [8]: 35%; Activity [9]: 71%; Activity [10]: > 50%; Activity [11]: > 50% |
| O=C(O)c1cnc2c(F)cccc2c1O | 70% | – |
| Cc1cc(C)c2c(c1)c(=O)c(C(=O)O)cn2C | 102% | – |
| O=C(O)c1cnc2cc(Cl)cc(Cl)c2c1O | 70% | – |
| CC(C)c1cccc2c(O)c(C(=O)O)cnc12 | 95% | – |
| COc1ccc2ncc(C(=O)O)c(O)c2c1 | 101% | – |
| O=C(O)c1cnc2ccccc2c1O | 103% | – |
| CC(=O)c1ccc2ncc(C(=O)O)c(O)c2c1 | 100% | – |
| COc1cccc2c(O)c(C(=O)O)cnc12 | 92% | – |
| O=C(O)c1ccc2c(O)c(C(=O)O)cnc2c1 | 74% | – |
| O=C(O)c1cnc2c(C(=O)O)cccc2c1O | 73% | – |
| O=C(O)c1cnc2c(ccc3ccccc32)c1O | 4.5% | IC50 [1]: 1000 nM; Ki [3]: 280 nM; Activity [4]: 25%; Activity [5]: 78%; Activity [6]: 81%; Activity [7]: 80%; Activity [8]: 85%; Activity [9]: 89%; Activity [10]: > 50%; Activity [11]: > 50% |
| Cc1cc(C)c2ncc(C(=O)O)c(O)c2c1 | 63% | – |
| CCOc1ccc2ncc(C(=O)O)c(O)c2c1 | 107% | – |
| CCCCc1ccc2ncc(C(=O)O)c(O)c2c1 | 87% | – |
| O=C(O)c1cnc2ccc(I)cc2c1O | 85% | – |
| O=C(O)c1cnc2c(Cl)cccc2c1O | 37% | – |

| SMILES | Activity [2] | also measured |
| --- | --- | --- |
| O=C(O)c1ccc2ncc(C(=O)O)c(O)c2c1 | 91% | – |
| Cc1ccc2c(c1)c(=O)c(C(=O)O)cn2C | 100% | – |
| O=C(O)c1cnc2ccc(Cl)cc2c1O | 75% | – |
| Cc1ccc2c(O)c(C(=O)O)cnc2c1C | 56% | IC50 [1]: ≥ 33000 nM |
| CC1COc2c(N3CCN(C)CC3)c(F)cc3c(=O)c(C(=O)O)cn1c23 (stereo not given) | 100% | – |
| O=C(O)c1cnc2ccc(Oc3ccccc3)cc2c1O | 89% | – |
| O=C(O)c1cnc2c(Br)cccc2c1O | 42% | – |
| CCc1cccc2c(O)c(C(=O)O)cnc12 | 86% | – |
| O=C(O)c1cnc2ccc(F)cc2c1O | 72% | – |
| O=C(O)c1cnc2ccc(Br)cc2c1O | 76% | – |
| COc1cc(OC)c2ncc(C(=O)O)c(O)c2c1 | 99% | – |
| CC(C)Oc1cccc2c(O)c(C(=O)O)cnc12 | 93% | – |
| O=C(O)c1cnc2cc(C(F)(F)F)ccc2c1O | 78% | – |
| CC1COc2c(F)c(F)cc3c(=O)c(C(=O)O)cn1c23 (stereo not given) | 88% | – |
| Cc1ccc(C)c2c(O)c(C(=O)O)cnc12 | 32% | – |
| CN(C)c1ccc2ncc(C(=O)O)c(O)c2c1 | 75% | – |
| Cc1cccc2c(O)c(C(=O)O)cnc12 | 74% | – |
| CCCOc1ccc2ncc(C(=O)O)c(O)c2c1 | 80% | – |
| Cn1cc(C(=O)O)c(=O)c2ccccc21 | 106% | – |
| Cc1c(Cl)ccc2c(O)c(C(=O)O)cnc12 | 15% | IC50 [1]: 2000 nM |
| Cc1ccc2ncc(C(=O)O)c(O)c2c1 | 100% | – |
